Laboratory results: ChEMBL document CHEMBL3124814, “Synthesis and Anti-HCV Activity of 4-Hydroxyamino α-Pyranone Carboxamide Analogues” (ACS Med Chem Lett, 2014)

Tests used:
[1] = Cytotoxicity against human HuH7 cells expressing luciferase reporter gene after 3 days by WST-8 assay; type: cell-based, Huh-7
In short: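 LucNeo#2 subgenomic replicon cells, 50,000 cells/mL, pre-incubated 24 h in DMEM/10% FBS/antibiotics/1 mg/mL G418, then exposed 3 days to various compound concentrations without G418.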

[2] = (§1) Selectivity index, ratio of CC50 for human HuH7 cells to EC50 for HCV1b; design: species or system Huh-7
In short: (§2)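 Ratio of CC50 (WST-8 viable cell reduction) to EC50 (luciferase inhibition), both from LucNeo#2 replicon cells treated 3 days with compound in G418-free medium.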

Hepatitis C virus [3] = experiment: Antiviral activity against HCV1b infected in human HuH7 cells expressing luciferase reporter gene assessed as reduction of luciferase activity after 3 days; type: functional, organism-based, Hepacivirus hominis; details: genotype 1b, Huh-7, 72 h
In short: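 Subgenomic HCV replicon cells with luciferase reporter (LucNeo#2), 50,000 cells/mL in DMEM + 10% FBS, antibiotics, 1 mg/mL G418 for 24 h; then 3 days with various compound concentrations in fresh medium lacking G418. Cells PBS-washed, lysed, luciferase read by luminometer; EC50 as concentration giving 50% inhibition of luciferase activity.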

Huh-7 = experiment: as §1; in short: as §2
[4] = Cytotoxicity against human NNC2 cells assessed as GAPDH RNA level; type: cell-based
In short: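 NNC#2 full-genome replicon cells, 30,000 cells/mL, 24 h in DMEM/10% FBS/1 mg/mL G418, then 3 days with various concentrations without G418. GAPDH RNA, as cell-viability index, measured by real-time PCR simultaneously with HCV RNA; CC50 derived.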

Hepatitis C virus [5] = experiment: Antiviral activity against HCV1b infected in human NNC2 cells assessed as inhibition of viral RNA replication after 3 days by RT-PCR analysis; type: functional, organism-based, Hepacivirus hominis; details: genotype 1b, NNC2, 72 h
In short: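 Full-genome HCV RNA replicon cells (NNC#2), 30,000 cells/mL, held 24 h in DMEM + 10% FBS + 1 mg/mL G418, then 3 days in fresh G418-free medium with various concentrations.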

Row | SMILES | EC50 (Hepatitis C virus [3]) | EC50 (Hepatitis C virus [5]) | EC90 (Hepatitis C virus [5]) | CC50 at 72 h [1] | Ratio CC50/EC50 [2] | Ratio CC50/EC50 (Huh-7) | CC50 [4]
1 | O=C(NCc1ccccc1)c1c(NO)cc(-c2ccc(F)cc2)oc1=O | 1.18 µM | – | – | > 20 µM | 16.9 | – | –
2 | COC(=O)CNC(=O)c1c(NO)cc(-c2ccc(C)cc2)oc1=O | 3.99 µM | – | – | > 20 µM | 5 | – | –
3 | COC(=O)CNC(=O)c1c(NO)cc(-c2ccc(F)cc2)oc1=O | 1.93 µM | – | – | > 20 µM | 10.3 | – | –
4 | CNC(=O)c1c(NO)cc(-c2ccc(Cl)cc2)oc1=O | 0.78 µM | – | – | > 20 µM | 25.6 | – | –
5 | CCNC(=O)c1c(NO)cc(-c2ccccc2)oc1=O | 1 µM | – | – | > 20 µM | 20 | – | –
6 | Cc1ccc(-c2cc(NO)c(C(=O)NCc3ccccc3)c(=O)o2)cc1 | 0.91 µM | – | – | > 20 µM | 21.9 | – | –
7 | COC(=O)CNC(=O)c1c(NO)cc(-c2ccc(OC)cc2)oc1=O | 2.96 µM | – | – | > 20 µM | 6.7 | – | –
8 | COC(=O)CNC(=O)c1c(NO)cc(-c2ccccc2)oc1=O | 1.84 µM | – | – | > 20 µM | 10.9 | – | –
9 | Cc1ccc(NC(=O)c2c(NO)cc(-c3ccc(F)cc3)oc2=O)cc1 | 1.95 µM | – | – | > 20 µM | 10.2 | – | –
10 | CNC(=O)c1c(NO)cc(-c2ccccc2)oc1=O | 0.6 µM | – | – | > 20 µM | 33.3 | – | –
11 | COc1ccc(-c2cc(NO)c(C(=O)NCCO)c(=O)o2)cc1 | 1.41 µM | – | – | > 20 µM | 14.2 | – | –
12 | O=C(NCCO)c1c(NO)cc(-c2ccc(F)cc2)oc1=O | 2.98 µM | – | – | > 20 µM | 6.7 | – | –
13 | CNC(=O)c1c(NO)cc(-c2ccc(OC)cc2)oc1=O | 0.7 µM | – | – | > 20 µM | 28.6 | – | –
14 | Cc1ccc(-c2cc(NO)c(C(=O)Nc3ccccc3)c(=O)o2)cc1 | 1.45 µM | – | – | > 20 µM | 13.8 | – | –
15 | O=C(NCc1ccccc1)c1c(NO)cc(-c2ccc(Cl)cc2)oc1=O | 0.68 µM | – | – | > 20 µM | 29.4 | – | –
16 | COC(=O)CNC(=O)c1c(NO)cc(-c2ccc(Cl)cc2)oc1=O | 3.06 µM | – | – | > 20 µM | 6.5 | – | –
17 | O=C(Nc1ccccc1)c1c(NO)cc(-c2ccc(F)cc2)oc1=O | 1.06 µM | – | – | 10.3 µM | 9.7 | – | –
18 | O=C(NCCO)c1c(NO)cc(-c2ccccc2)oc1=O | 1.48 µM | – | – | > 20 µM | 13.5 | – | –
19 | O=C(NCCO)c1c(NO)cc(-c2ccc(Cl)cc2)oc1=O | 4 µM | – | – | > 20 µM | 5 | – | –
20 | CNC(=O)c1c(NO)cc(-c2ccc(F)cc2)oc1=O | 1.75 µM | – | – | > 20 µM | 11.4 | – | –
21 | COc1ccc(-c2cc(NO)c(C(=O)Nc3ccc(C)cc3)c(=O)o2)cc1 | 1.6 µM | – | – | > 20 µM | 12.5 | – | –
22 | Cc1ccc(-c2cc(NO)c(C(=O)NCCO)c(=O)o2)cc1 | 2.58 µM | – | – | > 20 µM | 7.7 | – | –
23 | COc1ccc(-c2cc(NO)c(C(=O)NCc3ccccc3)c(=O)o2)cc1 | 0.57 µM | – | – | > 20 µM | 35.1 | – | –
24 | Cc1ccc(NC(=O)c2c(NO)cc(-c3ccc(Cl)cc3)oc2=O)cc1 | 1.43 µM | – | – | > 20 µM | 14 | – | –
25 | O=C(Nc1ccc(O)cc1)c1c(NO)cc(-c2ccccc2)oc1=O | 1 µM | – | – | > 20 µM | 20 | – | –
26 | CNC(=O)c1c(NO)cc(-c2ccc(C)cc2)oc1=O | 1.42 µM | – | – | > 20 µM | 14.1 | – | –

Further molecules by falling EC50 (Hepatitis C virus [3]), results first:

Row | EC50 (Hepatitis C virus [3]) | EC50 (Hepatitis C virus [5]) | EC90 (Hepatitis C virus [5]) | SMILES | CC50 at 72 h [1] | Ratio CC50/EC50 [2] | Ratio CC50/EC50 (Huh-7) | CC50 [4]
27 | 0.56 µM | – | – | O=C(Nc1ccccc1)c1c(NO)cc(-c2ccc(Cl)cc2)oc1=O | 11 µM | 19.6 | – | –
28 | 0.56 µM | – | – | COc1ccc(-c2cc(NO)c(C(=O)Nc3ccccc3)c(=O)o2)cc1 | 16.2 µM | 28.9 | – | –
29 | 0.54 µM | – | – | Cc1ccccc1NC(=O)c1c(NO)cc(-c2ccccc2)oc1=O | > 20 µM | 37 | – | –
30 | 0.46 µM | – | – | Cc1ccc(NC(=O)c2c(NO)cc(-c3ccc(C)cc3)oc2=O)cc1 | > 20 µM | 43.5 | – | –
31 | 0.45 µM | – | – | CCC[C@H](NC(=O)[C@@H]1[C@H]2CCC[C@H]2CN1C(=O)[C@@H](NC(=O)[C@@H](NC(=O)c1cnccn1)C1CCCCC1)C(C)(C)C)C(=O)C(=O)NC1CC1 [TELAPREVIR] | > 20 µM | – | 44.4 | –
32 | 0.45 µM | – | – | O=C(NCCCO)c1c(NO)cc(-c2ccccc2)oc1=O | > 20 µM | 44.4 | – | –
33 | 0.45 µM | – | – | CCCNC(=O)c1c(NO)cc(-c2ccccc2)oc1=O | > 20 µM | 44.4 | – | –
34 | 0.45 µM | – | – | CC(C)NC(=O)c1c(NO)cc(-c2ccccc2)oc1=O | > 20 µM | 44.4 | – | –
35 | 0.4 µM | – | – | O=C(Nc1ccc(Cl)cc1)c1c(NO)cc(-c2ccccc2)oc1=O | > 20 µM | 50 | – | –
36 | 0.35 µM | – | – | O=C(Nc1ccccc1)c1c(NO)cc(-c2ccccc2)oc1=O | 11.6 µM | 33.1 | – | –
37 | 0.35 µM | – | – | CNC(=O)c1c(-c2ccc(F)cc2)oc2cc(N(CCO)S(C)(=O)=O)c(C3CC3)cc12 [NESBUVIR] | > 20 µM | 57.1 | – | –
38 | 0.33 µM | – | – | COC(=O)c1ccc(NC(=O)c2c(NO)cc(-c3ccccc3)oc2=O)cc1 | > 20 µM | 60.6 | – | –
39 | 0.32 µM | – | – | O=C(Nc1ccc(F)cc1)c1c(NO)cc(-c2ccccc2)oc1=O | > 20 µM | 62.5 | – | –
40 | 0.3 µM | – | – | O=C(Nc1ccc(Br)cc1)c1c(NO)cc(-c2ccccc2)oc1=O | > 20 µM | 66.7 | – | –
41 | 0.29 µM | – | – | O=C(NCc1ccccc1)c1c(NO)cc(-c2ccccc2)oc1=O | > 20 µM | 69 | – | –
42 | 0.27 µM | – | – | Cc1cccc(NC(=O)c2c(NO)cc(-c3ccccc3)oc2=O)c1 | > 20 µM | 74.1 | – | –
43 | 0.18 µM | 0.077 µM | 0.45 µM | Cc1ccc(NC(=O)c2c(NO)cc(-c3ccccc3)oc2=O)cc1 | > 20 µM | 111.1 | – | > 10 µM
44 | 0.17 µM | – | – | COc1ccc(NC(=O)c2c(NO)cc(-c3ccccc3)oc2=O)cc1 | > 20 µM | 117.6 | – | –
